Drawing on ChEMBL document CHEMBL3600305, “Flemingin-Type Prenylated Chalcones from the Sarawak Rainforest Plant Desmodium congestum” (J Nat Prod, 2015), this text covers MIC and IC50 for five compounds.

In brackets after ≈: the same amount, converted by molar mass.

For experiment [1], the system named is Staphylococcus aureus. As to the kind of experiment: Antibacterial activity against methicillin-resistant Staphylococcus aureus ATCC 43300 after 24 hrs. Particulars: ATCC 43300, 24 h. Format: functional. Put shortly: (§1)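 Broth microdilution in MHB. Overnight cultures grown at 37 °C with shaking, diluted 40-fold and grown 2−3 h to mid-log, then added at a final 5 × 10^5 CFU/mL. Compounds in 2-fold serial dilution, final 0.015−32 μg/mL, in duplicate. Incubated 24 h at 37 °C. MIC read visually as the lowest concentration with no visible growth. Vancomycin, daptomycin and colistin served as controls.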

Experiment [2] has as its system Staphylococcus aureus. As to the kind of experiment: Antibacterial activity against glycopeptide-intermediate Staphylococcus aureus NRSA-NRS 17 after 24 hrs. Format: functional. Particulars: NRSA-NRS 17, 24 h. Put shortly: (§2)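 Broth microdilution in MHB. Overnight cultures at 37 °C with shaking, diluted 40-fold and grown 2−3 h to mid-log, then added at final 5 × 10^5 CFU/mL. Compounds in 2-fold series, final 0.015−32 μg/mL, in duplicate. Incubated 24 h at 37 °C. MIC read visually as lowest concentration with no visible growth. Vancomycin, daptomycin and colistin as controls.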

In experiment [3] the test system is Staphylococcus aureus. As to the kind of experiment: Antibacterial activity against methicillin-resistant and glycopeptide-intermediate Staphylococcus aureus NRSA-NRS 1 after 24 hrs. Format: functional. Particulars: NRSA-NRS 1, 24 h. Put shortly:
as §1

Another experiment concerns Streptococcus pneumoniae. As to the kind of experiment: Antibacterial activity against multidrug-resistant Streptococcus pneumoniae ATCC 700677 after 24 hrs. Format: functional. The conditions noted are these: ATCC 700677, 24 h. Put shortly: as §1
Another experiment has as its system Enterococcus faecalis. As to the kind of experiment: Antibacterial activity against Enterococcus faecalis clinical isolate expressing VanA after 24 hrs. Format: functional. Put shortly:
as §1

A further experiment has as its system Enterococcus faecium. Nature of the experiment: Antibacterial activity against multidrug-resistant Enterococcus faecium ATCC 51559 expressing VanA after 24 hrs. Format: functional. The conditions noted are these: ATCC 51559, 24 h. Put shortly:
as §1

The next experiment concerns Escherichia coli. As to the kind of experiment: Antibacterial activity against Escherichia coli ATCC 25922 after 24 hrs. Format: functional. Put shortly: as §2
For a further experiment, the system named is HEK293. Nature of the experiment: Cytotoxicity against human HEK293 cells after 24 hrs. Format: cell-based. The conditions noted are these: HEK293, 24 h. Put shortly: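 HEK293 cells seeded at 3000/well in DMEM with 10% FBS, attached 24 h at 37 °C, 5% CO2. Compounds from 1.28 mg/mL DMSO stock in 1:3 serial dilutions, final DMSO 1%, 24 h exposure. Resazurin 10 μM added for 2 h; fluorescence ex/em 560/590 nm. Four replicates; viability normalised to 1% DMSO and negative controls. Tamoxifen positive control.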

As usually defined, the MIC is the smallest concentration in the dilution series that meets the test's criterion for growth inhibition. A higher MIC goes with weaker potency. For `CCCCCCCCCC(=O)N[C@@H](Cc1c[nH]c2ccccc12)C(=O)N[C@H](CC(N)=O)C(=O)N[C@@H](CC(=O)O)C(=O)N[C@@H]1C(=O)NCC(=O)N[C@@H](CCCN)C(=O)N[C@@H](CC(=O)O)C(=O)N[C@H](C)C(=O)N[C@@H](CC(=O)O)C(=O)NCC(=O)N[C@H](CO)C(=O)N[C@@H]([C@H](C)CC(=O)O)C(=O)N[C@@H](CC(=O)c2ccccc2N)C(=O)O[C@@H]1C`, the MIC in the experiment with Staphylococcus aureus [1] is 1.2 µg/mL (≈ 0.74 µM); in the experiment on Staphylococcus aureus [2], 8 µg/mL (≈ 4.94 µM); in the experiment on Staphylococcus aureus [3], 16 µg/mL (≈ 9.87 µM); with Streptococcus pneumoniae it was 2 µg/mL (≈ 1.23 µM); against Enterococcus faecalis, 8 µg/mL (≈ 4.94 µM); against Enterococcus faecium, 16 µg/mL (≈ 9.87 µM).
For orientation: IC50 means the concentration at which inhibition is half-maximal. As for `COc1cc(C(=O)/C=C/c2cc(O)ccc2O)c(O)c2c1OC(C)(CCC=C(C)C)C=C2` (stereo not drawn), the MIC in the experiment on Staphylococcus aureus [1] was 32 µg/mL (≈ 73.3 µM); against Staphylococcus aureus [2] it was > 32 µg/mL; against Staphylococcus aureus [3] it was 32 µg/mL (≈ 73.3 µM); with Streptococcus pneumoniae, 32 µg/mL (≈ 73.3 µM); in the experiment with Enterococcus faecalis, 16 µg/mL (≈ 36.7 µM); with Enterococcus faecium it was 32 µg/mL (≈ 73.3 µM). Further, the minimal inhibitory concentration (MIC) against Escherichia coli (ATCC 25922, 24 h) was > 32 µg/mL. The same compound yielded an IC50 in the experiment with HEK293 of 21 µM.
COLISTIN came in with an MIC against Escherichia coli of 0.25 µg/mL.
Regarding `COc1cc(C(=O)/C=C/c2cccc(O)c2O)c(O)c2c1OC(C)(CCC=C(C)C)C=C2` (stereo not drawn), the MIC is 32 µg/mL (≈ 73.3 µM) against Staphylococcus aureus [1]; > 32 µg/mL against Staphylococcus aureus [2]; 32 µg/mL (≈ 73.3 µM) with Staphylococcus aureus [3]; 32 µg/mL (≈ 73.3 µM) in the experiment on Streptococcus pneumoniae; 16 µg/mL (≈ 36.7 µM) with Enterococcus faecalis; 32 µg/mL (≈ 73.3 µM) in the experiment with Enterococcus faecium. Besides, in the experiment on Escherichia coli (ATCC 25922, 24 h), the MIC is > 32 µg/mL. In the experiment on HEK293, the IC50 was found to be 37 µM.
As to `CN[C@H](CC(C)C)C(=O)N[C@H]1C(=O)N[C@@H](CC(N)=O)C(=O)N[C@H]2C(=O)N[C@H]3C(=O)N[C@H](C(=O)N[C@H](C(=O)O)c4cc(O)cc(O)c4-c4cc3ccc4O)[C@H](O)c3ccc(c(Cl)c3)Oc3cc2cc(c3O[C@@H]2O[C@H](CO)[C@@H](O)[C@H](O)[C@H]2O[C@H]2C[C@](C)(N)[C@H](O)[C@H](C)O2)Oc2ccc(cc2Cl)[C@H]1O` [VANCOMYCIN], the minimal inhibitory concentration (MIC) against Staphylococcus aureus [2] was 8 µg/mL (≈ 5.52 µM); against Staphylococcus aureus [3], 8 µg/mL (≈ 5.52 µM); in the experiment with Streptococcus pneumoniae, 2 µg/mL (≈ 1.38 µM); against Enterococcus faecalis it was > 32 µg/mL; against Enterococcus faecium it was > 32 µg/mL.
